Measured values collected from several papers.
Each line is one published result; the experiments were not run side by side.
Target: STE20-like serine/threonine-protein kinase (SLK, Homo sapiens, UniProt Q9H2G2)

SMILES	read-out	method	tested at	remaining binding
c1cnn2ncc(-c3ccnc(N4CCC45COC5)n3)c2c1	binding	–	1 µM	100%
C[C@@]1(Cc2ccc(C#N)cc2)C(=O)N(c2cc(Cl)cc(Cl)c2)c2ncc(C(=O)NC3(c4nc(C5CCC5)no4)CC3)n21	cell-free assay	competition with immobilised ligand	1 µM	100%
O=C(Nc1c[nH]nc1C(=O)NC1CCNCC1)c1cc(F)cc(F)c1	binding	competition with immobilised ligand	1 µM	100%
c1cncc(-c2cccc(Nc3nccc(NC4CCCCC4)n3)c2)c1	binding	competition with immobilised ligand	10 µM	19%
CCOC(=O)c1cc2cc(-c3cc(C(=O)NCc4ccc(C(=O)O)cc4)nn3C)ccc2[nH]1	cell-free assay	competition with immobilised ligand	0.1 µM	98%
Cc1cnc(Nc2ccc(C(=O)N3CCC(N4CCCC4)CC3)cc2)nc1-c1cc2ccccc2s1	binding	competition with immobilised ligand	1 µM	0.4%
NS(=O)(=O)c1cc(NC(=O)Cc2ccccc2)ccc1Oc1cccc(Cl)c1	cell-free assay	competition with immobilised ligand	1 µM	66%
CNC(=O)[C@@H]1CC[C@@H](n2c(-c3ccc4cnccc4c3)nc3ccc(C(=O)NCc4cccc(C(N)=O)c4)cc32)C1	binding	competition with immobilised ligand	1 µM	95%
Nc1ncc2c(n1)-c1c([nH]c3ccc(C#CC4CC4)cc13)CCCC2	binding	competition with immobilised ligand	1 µM	100%
O=C(NCCCN1CCOCC1)c1ccc(Nc2nccc(-c3cc4ccccc4s3)n2)cc1	binding	competition with immobilised ligand	1 µM	38%
Cc1nc(Cc2cccc(C(F)(F)F)c2)sc1-c1ccc(C(N)=O)nc1	cell-free assay	competition with immobilised ligand	1 µM	100%
C[C@H]1CCN(c2nccc(-c3cnn4ncccc34)n2)C1	binding	–	1 µM	96%
Cc1nc(N2CC[C@@H](O)C2)ncc1-c1cc(C(F)(F)F)cc2[nH]ncc12	binding	competition with immobilised ligand	1 µM	98%
N[C@@H]1CCN(c2nccc(-c3cnn4ncccc34)n2)C1	binding	–	1 µM	83%
FC(F)(F)Oc1cccc(-c2cnc3ccc(-c4ccncc4)nn23)c1	binding	competition with immobilised ligand	5 µM	7.8%
Cc1cnn2ncc(-c3ccnc(N(C)C)n3)c2c1	binding	–	1 µM	100%
O=C(c1ccc(Nc2ncc(Cl)c(-c3cc4ccccc4s3)n2)cc1)N1CCC(N2CCCC2)CC1	binding	competition with immobilised ligand	1 µM	1.7%
CC1CCCN1c1nccc(-c2cnn3ncccc23)n1 (stereo not drawn)	binding	–	1 µM	100%
COc1cnc(Nc2cccc(S(N)(=O)=O)c2)nc1N1CCN(c2ccccc2)C(=O)C1	binding	competition with immobilised ligand	1 µM	100%
CN(C)c1nccc(-c2cnc3ncccn23)n1	binding	–	1 µM	100%
O=C(NS(=O)(=O)c1ccc(NCC2CCOCC2)c([N+](=O)[O-])c1)c1ccc(N2CCN(Cc3ccc(C(F)(F)F)cc3-c3ccc(Cl)cc3)CC2)cc1Oc1cnc2[nH]ccc2c1	cell-free assay	competition with immobilised ligand	1 µM	100%
